The IC50 is the point on the concentration scale where inhibition reaches its midpoint.

The record followed here is ChEMBL document CHEMBL2311246 (Bioorg Med Chem, 2013).

Series [1] relates to DU-145. Put plainly: Antiproliferative activity against human DU145 cells after 72 hrs after ATPlite kit assay. In kind it is functional, cell-based. The note with it: DU-145, 72 h. A digest of the protocol:
(§1)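 10,000 cells per well plated, incubated overnight, then exposed to increasing compound concentrations for 72 h. Viability read by ATPlite luminescence. IC50 obtained by linear regression. Prostate lines (DU145, PC-3, LNCaP) are ATCC stocks. LNCaP culture was modified from the earlier method.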
On the technique in general: In ATP-based viability assays light output follows the ATP content of the culture.

The test system of series [2] is LNCaP. Put plainly: Antiproliferative activity against human LNCAP cells after 72 hrs after ATPlite kit assay. In kind it is functional, cell-based. A digest of the protocol:
as §1

In series [3] the test system is PC-3. Put plainly: Antiproliferative activity against human PC3 cells after 72 hrs after ATPlite kit assay. In kind it is functional, cell-based. The note with it: PC-3, 72 h. A digest of the protocol: as §1
Series [4] relates to Hepatitis C virus. As to the kind of experiment: Antiviral activity against HCV JFH1 infected in human Huh7.5.1 cells assessed as reduction in viral proteins after 72 hrs post compound dose by Western blotting method. In kind it is functional, organism-based, Hepacivirus hominis. Conditions: JFH1, Huh-7, 72 h. (In western blotting, separated proteins are transferred to a membrane and probed.)

In series [5] the target is Cytochrome P450 2C9 (Homo sapiens, UniProt P11712). As to the kind of experiment: Inhibition of CYP2C9 in pooled human liver microsomes assessed as reduction in enzyme-mediated (S)-warfarin 7-hydroxylation by HPLC/MS-MS method. In kind it is ADME, Microsome. A digest of the protocol:
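Pooled HLM (0.1 mg/mL microsomal protein) incubated with (S)-warfarin 4 µM and compound at 1, 10 or 100 µM in 100 mM potassium phosphate, pH 7.4. Vehicle controls held 0.75% MeOH (v/v). Sulfaphenazole 1 µM served as positive control. 7-Hydroxywarfarin measured by HPLC/MS-MS. Means ± SD of triplicate incubations; two-way ANOVA with Tukey post hoc test.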
Background: Liver microsomes are vesicles of endoplasmic reticulum, rich in cytochrome P450 enzymes.

Series [6] can be described thus: Antiproliferative activity against human Huh7.5.1 cells after 72 hrs after ATPlite kit assay. In kind it is functional, cell-based. Conditions: Huh-7, 72 h. The method in brief: as §1
For series [7], the system named is Hepatitis C virus. Put plainly: Antiviral activity against HCV JFH1 infected in human Huh7.5.1 cells assessed as reduction in viral proteins at non-cytotoxic concentration after 72 hrs post compound dose by Western blotting method. Conditions: Hepacivirus hominis, Huh-7. In kind it is functional, organism-based.

The source made the active and inactive calls. No cut-off for these calls is given here.

Cytochrome P450 2C9, sequence (P11712 whole entry): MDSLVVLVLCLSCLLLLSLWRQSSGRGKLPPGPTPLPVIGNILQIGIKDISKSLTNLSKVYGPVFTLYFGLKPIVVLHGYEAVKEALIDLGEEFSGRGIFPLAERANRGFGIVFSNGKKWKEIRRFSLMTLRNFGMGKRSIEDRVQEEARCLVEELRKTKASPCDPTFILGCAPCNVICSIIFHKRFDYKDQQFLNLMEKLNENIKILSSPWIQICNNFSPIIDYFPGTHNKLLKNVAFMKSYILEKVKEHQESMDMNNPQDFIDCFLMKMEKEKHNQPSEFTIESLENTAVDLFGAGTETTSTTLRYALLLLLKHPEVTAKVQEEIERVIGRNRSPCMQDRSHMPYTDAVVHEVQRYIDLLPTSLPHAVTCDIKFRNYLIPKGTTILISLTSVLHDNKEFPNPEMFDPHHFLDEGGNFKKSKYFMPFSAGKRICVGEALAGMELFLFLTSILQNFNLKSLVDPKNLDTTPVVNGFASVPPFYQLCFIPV

As to `COC[C@@H]1Oc2ccc([C@H]3Oc4cc(OC)cc(O)c4C(=O)[C@@H]3O)cc2O[C@H]1c1ccc(OC)c(OC)c1`, the results for the 50% inhibitory concentration (IC50) in series [1], in series [2] and in series [3] were 16.8 µM, 19.8 µM and 21.9 µM, respectively.

On to `COc1cc([C@@H]2Oc3cc([C@H]4Oc5cc(O)cc(O)c5C(=O)[C@@H]4O)ccc3O[C@H]2CO)ccc1O` [SILYBIN B], for which the IC50 in series [4] turned out to be 40 µM; in series [1], 61.8 µM; in series [2] it was 69.6 µM; in series [3] it was 60.5 µM; in series [5] it was 8.2 µM; in series [6] it was 56.2 µM.

As to `COc1cc(O)c2c(c1)O[C@H](c1ccc3c(c1)O[C@@H](c1ccc(O)c(OC)c1)[C@H](CO)O3)[C@@H](O)C2=O`, the IC50 in series [1] came out at 19.3 µM; in series [2] it was 20.1 µM; in series [3], 16.9 µM; in series [6], 13.3 µM. In addition, the outcome in series [7] was Active.

For `COC[C@@H]1Oc2ccc([C@H]3Oc4cc(OC)cc(OC)c4C(=O)[C@@H]3O)cc2O[C@H]1c1ccc(OC)c(OC)c1`, the IC50 worked out at 24 µM in series [1], 30.1 µM in series [2], 14.4 µM in series [3] and 15.6 µM in series [6]. The “inhibition (INH)” value in series [5] (human, microsomes) was “Not Active”. The outcome in series [7] was Active.

In the case of `COc1cc(O)c2c(c1)O[C@H](c1ccc3c(c1)O[C@@H](c1ccc(OC)c(OC)c1)[C@H](CO)O3)[C@@H](O)C2=O`, the half-maximal inhibitory concentration (IC50) is 10 µM in series [1], 11.3 µM in series [2], 8.1 µM in series [3] and 13.5 µM in series [6]. Moreover, the result in series [7] was Active.

Regarding `COc1cc(OC)c2c(c1)O[C@H](c1ccc3c(c1)O[C@@H](c1ccc(OC)c(OC)c1)[C@H](CO)O3)[C@@H](O)C2=O`, the 50% inhibitory concentration (IC50) was 46.9 µM in series [1], 40.7 µM in series [2], 36.3 µM in series [3] and 25.5 µM in series [6]. In series [7], the result was Active.
